High-throughput results from PubChem BioAssay.
HTRA1 inh = HTRA1 serine protease inhibitors, primary screen, biochemical, fluorescence polarization, HTS. 340,000 tested, 0.5% active. inhibition, % at 5.96 µM. recombinant HTRA1, FP-rhodamine activity-based probe. AID 504803, 2011; in the data active = inhibition above about 36%
Target sequence (Q92743 whole entry, looked up): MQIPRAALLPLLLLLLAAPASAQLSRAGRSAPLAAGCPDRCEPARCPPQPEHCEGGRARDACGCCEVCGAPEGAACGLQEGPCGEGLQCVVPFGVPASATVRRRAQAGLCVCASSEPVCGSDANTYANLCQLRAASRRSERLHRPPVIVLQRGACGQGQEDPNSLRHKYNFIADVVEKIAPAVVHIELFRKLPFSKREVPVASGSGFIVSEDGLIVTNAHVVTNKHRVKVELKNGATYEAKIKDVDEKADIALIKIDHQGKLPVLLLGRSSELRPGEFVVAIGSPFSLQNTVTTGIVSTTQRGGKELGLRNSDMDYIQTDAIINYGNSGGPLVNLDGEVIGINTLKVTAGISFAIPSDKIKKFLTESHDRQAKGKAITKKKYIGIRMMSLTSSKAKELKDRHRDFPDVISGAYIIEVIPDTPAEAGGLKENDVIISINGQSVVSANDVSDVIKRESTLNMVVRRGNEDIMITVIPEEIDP
rCAG binder = binders of r(CAG) RNA repeats, primary screen, biochemical, fluorescence; 370,000 tested, 1.3% active; inhibition, % at 3 µM; r(CAG) RNA repeat, TO-PRO-1 dye displacement fluorescence;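 active = inhibition above the plate cutoff, the mean of all test compounds on that plate plus 3 SD, cut at about 35% in these data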;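 note: higher means more dye released from RNA so lower well fluorescence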
PRMT1 FP inh = PRMT1 methyltransferase inhibitors, primary screen, biochemical, fluorescence polarization | recombinant PRMT1, activity-based probe fluorescence polarization | Protein arginine N-methyltransferase 1 (Homo sapiens), Q99873 | AID 652257, 2013 | inhibition, % at 2.79 µM | 370,000 tested, 1.3% active;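 active = inhibition above about 21% made by adding two undisclosed values, limit read from the data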
mABHD4 FP = ABHD4 inhibitors, primary screen, biochemical, fluorescence polarization, mouse | purified mABHD4, FP-Rh probe fluorescence polarization | inhibition, % at 8.92 µM | 370,000 tested, 0.54% active | AID 720543, 2013;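 active = inhibition exceeding the mean over every tested compound plus 3 SD, cut at about 30% in these data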
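system = mouse ABHD4 enzyme, wild type | medium = HEPES pH 7.0, NaCl, Pluronic buffer | also added = FP-Rh probe | incubation = Enzyme–compound pre-incubation 45 min, then probe 60 min, both 25 °C | technique = fluorescence polarization, excitation 525 nm, emission 598 nm, BODIPY TMR filters | controls = S159A mutant high control, sample median low control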
SIAE inh = human SIAE inhibitors, primary screen, biochemical, fluorescence polarization, FP-Rh probe, 1536-well HTS; Sialate O-acetylesterase (Homo sapiens), Q9HAT2; SIAE FP-Rh probe binding; 370,000 tested, 0.69% active; inhibition, % at 9.66 µM; AID 1053197, 2014;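 active = inhibition above a cutoff: mean of compounds within the control limits plus 3 SD of those, cut at about 17% in these data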
Large screens that a line does not name were inactive; ! = not confirmed by another sample. The list is not random: actives were taken first. Their share in the collection is about 3.3%.

CC(=O)N1c2ccccc2C(=O)NCC1C(=O)NC(C)(C)C (stereo unspecified)	none (no result: HTRA1 inh)
O=C(O)c1ccc(-c2nc(-c3ccccc3)c(-c3cccs3)[nH]2)cc1	none
Cc1ccc(NS(=O)(=O)c2cc(C(=O)Nc3cccc([N+](=O)[O-])c3)ccc2C)cc1	none
CC(C)n1c(SCCCc2ccccc2)nc2c1c(=O)[nH]c(=O)n2C	PRMT1 FP inh 22
Cc1ccc(C2c3c(n[nH]c3C)C(=O)N2c2ccccc2)cc1 (stereo unspecified)	none (no result: HTRA1 inh)
O=C(CS(=O)(=O)c1ccccc1)Nc1nnc(Cc2ccccc2)s1	none
Cc1onc(-c2ccccc2Cl)c1C(=O)NCCn1c(C)cc2ccccc21	HTRA1 inh 48 (no result: rCAG binder, PRMT1 FP inh, mABHD4 FP, SIAE inh)
COc1ccc(CNC(=O)c2sc(=S)n(-c3ccccc3)c2N)cc1	PRMT1 FP inh 21
CN1C(=O)c2cc(NC(=O)Nc3ccccc3)ccc2OC[C@H]2O[C@@H](CC(=O)N[C@H]3CCN(Cc4ccccc4)C3)CC[C@@H]21	none (no result: HTRA1 inh)
O=C(CCCN1C(=O)/C(=C/c2ccccc2Cl)SC1=S)NCCCN1CCOCC1	PRMT1 FP inh 24
Cc1ccc(NC2=C/C(=N\S(=O)(=O)c3cccs3)c3ccccc3C2=O)c(C)c1	HTRA1 inh 53 (no result: rCAG binder, PRMT1 FP inh, mABHD4 FP, SIAE inh)
O=C1CC(N2CCCN(Cc3ccccc3)CC2)=NC(=O)N1c1ccc(Br)cc1	none (no result: HTRA1 inh)
CC(C)OC(=O)c1cn(-c2ccccc2)nc1-c1ccco1	PRMT1 FP inh 23.2
CC(C)=CCC/C(C)=C/CNC(=O)C[C@H]1C[C@H](C(=O)N2CCCCC2)[C@@]2(C)c3[nH]c4cc(-c5ccco5)ccc4c3CCN2C1=O	PRMT1 FP inh 24
CCn1c(C)[n+](CCCS(=O)(=O)[O-])c2cc(Cl)c(Cl)cc21	none
CCCC(=O)N(c1ccc2oc(=O)sc2c1)S(=O)(=O)c1ccccc1	PRMT1 FP inh 50
O=c1c(O)c(-c2ccc(O)cc2)oc2cc(O)cc(O)c12	SIAE inh 21
Cc1ccc(C2C3CN(C(C)C)CC=C3C(C#N)=C(N)C2(C#N)C#N)cc1 (stereo unspecified)	PRMT1 FP inh 40, mABHD4 FP 34
O=C(CNc1ccc2c(c1)OCO2)N/N=C\c1ccccc1Cl	PRMT1 FP inh 22
CCOC(=O)c1c(C)[nH]c(C(=O)COC(=O)CCC2CCCC2)c1C	none
COc1ccccc1C1C([N+](=O)[O-])=CC([N+](=O)[O-])=CN1C (stereo unspecified)	none
NS(=O)(=O)c1ccc(O)c(NC(=O)c2ccc([N+](=O)[O-])o2)c1	PRMT1 FP inh 22
N#CC1=C2SCN(c3ccccc3)CN2C(=O)CC1c1cccs1 (stereo unspecified)	none
Cc1cc2oc(=O)sc2cc1NS(=O)(=O)c1ccccc1	PRMT1 FP inh 91.7
S=c1[nH]nc(Nc2ccccc2Cl)s1	PRMT1 FP inh 23
C/C(=N\OCc1nc2ccccc2c(=O)n1/N=C/c1cc([N+](=O)[O-])ccc1O)c1ccccc1	rCAG binder 61.5
CCC(=O)N1CCc2cc(S(=O)(=O)N3CCCCCC3)ccc21	none
O=C1CC(=O)N(CCNc2ncc(C(F)(F)F)cc2Cl)C(=O)N1	rCAG binder 51.4
CC1(C)N([O-])c2cc([N+](=O)[O-])ccc2[N+]1=O	mABHD4 FP 37.0 (no result: HTRA1 inh)
O=C(O)C1CSC2(c3ccc(Br)cc3)CCC(=O)N12 (stereo unspecified)	none
CC(C)N(Cc1ccccc1)C(=O)CCS(=O)(=O)c1ccc2c(c1)oc(=O)n2C	PRMT1 FP inh 22
COc1cc(/C=N/NC(=O)c2ccc(CN3C(=O)c4cccc5cccc3c45)cc2)cc(OC)c1O	none
COc1cc(/C=C2\CC/C(=C\c3cc(OC)c(OC)c(OC)c3)C2=O)cc(OC)c1OC	none
CCOC(=O)c1ccc(NC(=O)c2nc(S(=O)(=O)Cc3ccccc3)ncc2Cl)cc1	none
Oc1cc(-n2cccn2)c(O)cc1-n1cccn1	PRMT1 FP inh 57
Cc1ccc(NC(=O)CSc2ncnc3ccccc23)cc1S(=O)(=O)N1CCCCC1	PRMT1 FP inh 23
CC(C)(N[C@@H](Cc1c[nH]c2ccccc12)C(=O)NCC(c1ccccc1)c1ccccc1)C(=O)NC1CCCCC1	none (no result: HTRA1 inh, rCAG binder)
O=C(NCc1ccccc1)[C@@H]1CCCN1C(=O)[C@H]1CCCN1C(=O)c1ccc(F)cc1	none (no result: HTRA1 inh)
CC1(C)CC(=O)C2=C(C1)OC(N)=C(C#N)C2c1ccccc1[N+](=O)[O-] (stereo unspecified)	PRMT1 FP inh 23
CCCC[C@H](C(=O)N(C)c1ccccc1)[C@@H](O)c1ccc(C(C)=O)cc1	none (no result: HTRA1 inh)
CCCc1ccc(OCC(=O)Nc2cc(S(=O)(=O)CC)ccc2O)cc1	rCAG binder 35
CN1Cc2nnn(Cc3ccccc3)c2-c2cc(N3CCCCC3)ccc2S1(=O)=O	none (no result: HTRA1 inh)
CC(OC(=O)c1ccccc1NCCO)C(=O)NCC(=O)Nc1ccc(F)c(F)c1F (stereo unspecified)	none
Cc1cccc(CS(=O)(=O)c2ncc(Cl)c(C(=O)NCc3ccc4c(c3)OCO4)n2)c1	PRMT1 FP inh 22
C=C1C(=O)[C@]23C[C@H]1CC[C@H]2[C@]1(C)CCC[C@@](C)(C(=O)OC)[C@H]1C[C@@H]3O	PRMT1 FP inh 24 (no result: HTRA1 inh)
C(=Nc1ccc(Nc2ccccc2)cc1)c1ccc2ccccc2c1	HTRA1 inh 73 (no result: rCAG binder, PRMT1 FP inh, mABHD4 FP, SIAE inh)
O=[N+]([O-])c1ccc(C2CC(c3ccccc3)=Nc3ccccc3S2)cc1 (stereo unspecified)	PRMT1 FP inh 78.6
O=C(CCN1CCCCC1)c1ccc2c(c1)OCO2	none
S=c1nc(-c2sccc2OCc2ccc(Cl)cc2Cl)[nH][nH]1	PRMT1 FP inh 25
CCN(CC)CCn1c(SCC(=O)Nc2ccc3c(c2)CCC3)nc2ccccc2c1=O	PRMT1 FP inh 21.2
CCOC(=O)c1sc2cc([N+](=O)[O-])cc(SCC(=O)OC)c2c1N	PRMT1 FP inh 23
CCCC[C@H]1C2CC(OC(=O)Nc3cccc(C#N)c3)C(C2)[C@H]2CCCCN21 (stereo partly specified)	none (no result: HTRA1 inh)
O=C1NC(=O)N2CCSC2(Cc2ccccc2)N1 (stereo unspecified)	PRMT1 FP inh 21
CC(=O)Nc1ccc(S(=O)(=O)NNc2cccc(C)c2)cc1	PRMT1 FP inh 23
Cc1ccc(Nc2cc(C)nn2-c2nc(C)cc(=O)[nH]2)cc1	HTRA1 inh 49.6 (no result: rCAG binder, PRMT1 FP inh, mABHD4 FP, SIAE inh)
